Measured values from different studies.
Compare with care: the assays were run in different laboratories.
MAOA: Amine oxidase [flavin-containing] A (MAOA, Homo sapiens, UniProt P21397)
WEE2: Wee1-like protein kinase 2 (WEE2, Homo sapiens, UniProt P0C1S8)

Oc1cccc(Nc2nc(-c3ccc(F)cc3F)cs2)c1
inhibition (Vasoactive intestinal polypeptide receptor 1 (VIPR1, Homo sapiens, UniProt P32241); cell-free assay; 10 µM): -0.5%

O=C(Nc1ccc([N+](=O)[O-])cc1Cl)c1cc2ccccc2s1
inhibition (MAOA; enzyme activity, inhibitor; 1 µM, 20 min): 11%

O=C(O)c1ccc2c(c1)nc(Nc1ccccc1)c1ccncc12
remaining activity (Homeodomain-interacting protein kinase 3 (HIPK3, Homo sapiens, UniProt Q9H422); enzyme activity, inhibitor, radiometric; 1 µM): 20%

O=C(Nc1ccc([N+](=O)[O-])cc1Cl)c1ccc2ccccc2c1O
inhibition (MAOA; enzyme activity, inhibitor; 1 µM, 20 min): -4%

CC[C@H](C)[C@H](NC(=O)[C@H](CCC(N)=O)NC(=O)[C@H](CC(C)C)NC(=O)[C@H](CCSC)NC(=O)[C@H](CCCCN)NC(=O)[C@H](CO)NC(=O)[C@H](CO)NC(=O)[C@H](CCSC)NC(=O)[C@H](CC(C)C)NC(=O)[C@H](CC(N)=O)NC(=O)[C@@H](NC(=O)[C@@H](NC(=O)[C@H](CO)NC(=O)[C@H](CC(C)C)NC(=O)[C@H](CS)NC(=O)[C@H](CCCNC(=N)N)NC(=O)[C@H](CC(=O)O)NC(=O)[C@H](Cc1c[nH]c2ccccc12)NC(=O)[C@H](Cc1ccccc1)NC(=O)[C@H](C)NC(=O)[C@H](CCC(=O)O)NC(=O)[C@@H](N)CCCCN)C(C)C)[C@@H](C)CC)C(=O)N[C@@H](CC(N)=O)C(=O)N[C@@H](C)C(=O)O
inhibition (Cyclin-dependent kinase 5, with p25 (CDK5, Homo sapiens, UniProt Q00535); enzyme activity, inhibitor, radiometric; 500 µM): 72%

O=C(Nc1ccc([N+](=O)[O-])cc1C(F)(F)F)c1cc(Cl)ccc1O
inhibition (MAOA; enzyme activity, inhibitor; 1 µM, 20 min): 13%

COc1cc(Cl)c(C(=O)N[C@@H](CN[C@H]2CC[C@@H](N)CC2)Cc2ccc(C#N)cc2)cc1-c1ccc(CN[C@H](C)c2ccc(C)cc2)o1
remaining activity (Cyclin-dependent kinase-like 4 (CDKL4, Homo sapiens, UniProt Q5MAI5); enzyme activity, inhibitor; 1 µM): 90%

O=C(Nc1ccccn1)c1ccc(Cl)cc1
inhibition (MAOA; enzyme activity, inhibitor; 1 µM, 20 min): 13%

O=C(O)c1ccc2c(c1)nc(NCCc1cccc(Cl)c1)c1ncncc12
remaining activity (Homeodomain-interacting protein kinase 4 (HIPK4, Homo sapiens, UniProt Q8NE63); enzyme activity, inhibitor, radiometric; 1 µM): 53%

Cc1ccc(C(=O)Nc2ccc(CN3CCN(C)CC3)c(C(F)(F)F)c2)cc1C#Cc1cnc2cccnn12
remaining activity (Cyclin-dependent kinase-like 2 (CDKL2, Homo sapiens, UniProt Q92772); enzyme activity; 23.5 nM): 0%

O=C(Nc1ccccc1)c1cc(Cl)ccc1O
inhibition (MAOA; enzyme activity, inhibitor; 1 µM, 20 min): 20%

Nc1ncnc2occ(-c3ccc(NC(=O)Nc4cc(C(F)(F)F)ccc4F)cc3)c12
remaining signal (WEE2; cell-free assay, inhibitor; 20 µM): 99%

CC[C@H](C)[C@H](NC(=O)[C@H](CC(=O)O)NC(=O)[C@@H](NC(=O)[C@H](Cc1ccccc1)NC(=O)[C@H](C)NC(=O)[C@H](Cc1ccccc1)NC(=O)[C@@H]1CCCN1C(=O)[C@H](C)NC(=O)[C@@H](NC(=O)[C@H](CO)NC(=O)[C@H](Cc1ccccc1)NC(=O)[C@H](CCCNC(=N)N)NC(=O)[C@H](CCCNC(=N)N)NC(=O)[C@@H](N)CC(C)C)[C@@H](C)O)[C@@H](C)CC)C(=O)N[C@@H](CC(N)=O)C(=O)N[C@@H](CC(=O)O)C(=O)N[C@H](C(=O)N[C@H](C(=O)N[C@@H](CC(N)=O)C(=O)N[C@@H](Cc1ccccc1)C(=O)O)[C@@H](C)CC)C(C)C
kon (Integrin alpha-V/beta-3 (Homo sapiens, UniProt P05106+P06756); binding, BLI): 1e+06 M⁻¹ s⁻¹

NNCCc1ccc(NC(=O)CCCc2ccccc2)cc1
KI (inactivation) (MAOA; enzyme activity, inhibitor): 2600 nM

COc1cc(NC(C)=O)c(Cl)cc1C(=O)Nc1nccs1
inhibition (Kappa-type opioid receptor (Oprk1, Rattus norvegicus, UniProt P34975); ligand displacement, radioligand; 10 µM): 42.5%

CCCOc1ccc(OC)c(F)c1C(=O)c1ccc(C(=O)N[C@@H]2CNC[C@H]2NC(=O)c2ccc3[nH]ncc3c2)cc1
remaining activity (Ribosomal protein S6 kinase alpha-1 (Rps6ka1, Rattus norvegicus, UniProt Q63531); enzyme activity, inhibitor; 50 nM): 106%

CN1CC(Oc2cnc(C#N)cc2-c2ccn3nc(NC(=O)C4CC4)cc3c2)C1
inhibition (WEE2; enzyme activity, inhibitor; 1 µM): 3%

O=C(Nc1ccc([N+](=O)[O-])cc1Cl)c1cc2ccccc2cc1O
inhibition (MAOA; enzyme activity, inhibitor; 1 µM, 20 min): -2%
